Results taken from PMC7228743 (Science Advances, 2020).

Legend:
Serum stability assay = type: in vitro ADME; settings: 25% (v/v) pooled human serum, 37°C, 24 hours; RP-HPLC peak area at 215 nm
Summary of the method: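 Peptides dissolved in H2O/MeCN (70:30 v/v), diluted into 25% (v/v) aqueous pooled serum from human male AB plasma, and held at 37°C for 24 hours. Samples were quenched with an equal volume of MeCN on ice for 20 min, then centrifuged at 4°C for 15 min. Supernatant was diluted in H2O (0.1% TFA) to 0.1 mg/ml and run on RP-HPLC. Intact peptide was taken from the elution peak area at 215 nm.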

hGLP-1R = hGLP-1R (Homo sapiens, UniProt P43220); assay: In vitro GLP-1R activation assay; type: cell-based; settings: ratio of cAMP EC50 values, 39.79 nM versus […]
hGLP-1R, sequence (P43220 24-463): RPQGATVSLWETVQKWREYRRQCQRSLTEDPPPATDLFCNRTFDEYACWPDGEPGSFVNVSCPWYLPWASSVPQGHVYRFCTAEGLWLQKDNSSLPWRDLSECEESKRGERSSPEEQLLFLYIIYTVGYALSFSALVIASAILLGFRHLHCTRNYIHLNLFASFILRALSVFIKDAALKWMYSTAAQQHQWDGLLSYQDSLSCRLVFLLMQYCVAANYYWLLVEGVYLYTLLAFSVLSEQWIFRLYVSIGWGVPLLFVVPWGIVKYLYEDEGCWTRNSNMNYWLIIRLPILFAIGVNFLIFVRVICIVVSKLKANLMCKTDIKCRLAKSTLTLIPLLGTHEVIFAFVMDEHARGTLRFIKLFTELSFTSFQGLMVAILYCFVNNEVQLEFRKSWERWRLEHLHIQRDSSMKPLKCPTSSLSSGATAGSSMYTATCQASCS

| Structure (SMILES) | Stability in the presence of serum (in words) (Serum stability assay) | Potency of 3 relative to capped GLP-1 2 (fold lower) (hGLP-1R) |
| --- | --- | --- |
| CC[C@H](C)[C@@H](CN(CC(=O)N[C@@H](Cc1c[nH]c2ccccc12)CN(CC(=O)N[C@H](CN(CC(=O)NCCN(CC(N)=O)S(=O)(=O)CCN)S(=O)(=O)CCN)C(C)C)S(=O)(=O)CC(C)C)S(C)(=O)=O)NC(=O)CN(C[C@H](CCC(=O)O)NC(=O)CN(C[C@H](C)NC(=O)CN(C[C@H](CCCCN)NC(=O)CN(C[C@H](CCC(=O)O)NC(=O)CN(C[C@H](Cc1ccc(O)cc1)NC(=O)CN(C[C@H](CO)NC(=O)CN(C[C@H](CC(=O)O)NC(=O)CN(C[C@@H](NC(=O)CN(C[C@@H](NC(=O)CN(C[C@H](CCC(=O)O)NC(=O)CN(C[C@H](Cc1ccccc1)NC(C)=O)S(C)(=O)=O)S(C)(=O)=O)[C@@H](C)O)S(=O)(=O)Cc1ccccc1)[C@@H](C)O)S(C)(=O)=O)S(=O)(=O)CC(C)C)S(C)(=O)=O)S(=O)(=O)CC(C)C)S(C)(=O)=O)S(C)(=O)=O)S(=O)(=O)CCN)S(=O)(=O)Cc1ccccc1 [compound 3] | remarkable stability | ~ 10 fold |
| CC[C@H](C)[C@@H](CN(CC(=O)N[C@@H](Cc1c[nH]c2ccccc12)CN(CC(=O)N[C@H](CN(CC(=O)NCCN(CC(N)=O)S(=O)(=O)CCN)S(=O)(=O)CCN)C(C)C)S(=O)(=O)CC(C)C)S(C)(=O)=O)NC(=O)CN(C[C@H](CCC(=O)O)NC(=O)CN(C[C@H](C)NC(=O)CN(C[C@H](CCCCN)NC(=O)CN(C[C@H](CCC(=O)O)NC(=O)CN(C[C@H](Cc1ccc(O)cc1)NC(=O)CN(C[C@H](CO)NC(=O)CN(C[C@H](CC(=O)O)NC(=O)CN(C[C@@H](NC(=O)CN(C[C@@H](NC(=O)CN(C[C@H](CCC(=O)O)NC(=O)CN(C[C@H](Cc1ccccc1)NC(C)=O)S(C)(=O)=O)S(C)(=O)=O)[C@@H](C)O)S(=O)(=O)Cc1ccccc1)[C@@H](C)O)S(C)(=O)=O)S(=O)(=O)CC(C)C)S(=O)(=O)c1ccc(OC)cc1)S(=O)(=O)CC(C)C)S(C)(=O)=O)S(C)(=O)=O)S(=O)(=O)CCN)S(=O)(=O)Cc1ccccc1 [compound 5] | remarkable stability |  |
